From PubChem BioAssay
TbHK1 inh: T. brucei hexokinase 1 inhibition; AID 1430; inhibition, % at 10 µM; 220,000 compounds, 0.11% hits; recombinant TbHK1, G6PDH-coupled NADH A340;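 active = inhibition of 50% or more in the single-dose primary screen; inactive = inhibition below 50%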
MT stabilize HCS: stabilizes microtubules in HeLa cells; HeLa tubulin immunostaining HCS, 24 h; share of cells brighter than vehicle mean+2SD; 200,000 compounds, 0.83% hits; AID 2205; % tubulin-high responders, % at 10 µM;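 active = plate Z-score above 3 for both tubulin-high and condensed-nucleus cell shares, with cell loss under 80%, at 10 µM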;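 note: anti alpha tubulin signal scored within the nucleus-defined area of each cell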
Efa HMGR inh: blocks class II HMG-CoA reductase of Enterococcus faecalis. purified E. faecalis HMGR, NADPH absorbance 340 nm kinetic. inhibition, % at 10 µM. 190,000 compounds, 0.41% hits. AID 1066;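 active = inhibition above a set limit, the median over all tested compounds plus 3 SD, cut at about 9.5% in these data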;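 note: enzyme runs in reverse so mevalonate oxidation gives rising NADPH absorbance; 0% = complete reaction with DMSO and 100% = background rate lacking mevalonate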
b-catenin transl: alters nuclear translocation of beta-catenin in HeLa cells. 190,000 compounds, 0.3% hits. immunofluorescence imaging. nuclear translocation activity, % at 5 µM;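 active = nuclear translocation activity above 50% at 5 µM, with a well cell count of 50 or more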;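 note: per-cell ratio of nuclear to cytoplasmic median beta-catenin stain intensity; plate controls were DMSO negative control for no effect and GSK-3 inhibitor IX positive control for full effect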
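test system = HeLa cells, endogenous beta-catenin | dosing = single 5 µM dose plus 0.02–20 µM confirmation series | times = compound treatment 24 h, 37°C, 5% CO2 | technique = beta-catenin immunofluorescence imaging with DAPI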
PGE2 EP2 inh: blocks the human prostaglandin E2 receptor EP2 | P43116 | 260,000 compounds, 0.52% hits | inhibition, % at 25 µM | C6 glioma cells expressing human EP2, cAMP TR-FRET; cells stimulated with saturating PGE2;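 active = percent inhibition above 40 after rounding to a whole number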;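 note: rat C6 glioma host cells with rolipram phosphodiesterase inhibitor present; the protocol text gives 20 µM as final concentration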
Target sequence (P43116 whole entry, looked up): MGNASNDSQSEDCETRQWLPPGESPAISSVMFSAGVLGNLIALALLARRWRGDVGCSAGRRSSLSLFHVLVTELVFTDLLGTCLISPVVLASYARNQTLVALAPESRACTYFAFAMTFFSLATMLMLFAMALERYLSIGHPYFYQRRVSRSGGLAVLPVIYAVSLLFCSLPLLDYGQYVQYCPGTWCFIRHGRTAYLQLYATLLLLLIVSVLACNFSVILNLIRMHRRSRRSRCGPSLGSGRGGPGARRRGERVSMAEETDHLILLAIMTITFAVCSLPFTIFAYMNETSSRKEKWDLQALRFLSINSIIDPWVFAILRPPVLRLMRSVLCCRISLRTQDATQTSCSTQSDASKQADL
EP2 modulator: modulators of human EP2 prostaglandin E2 receptor; P43116; EP2-expressing cells, cAMP HTRF FRET, PGE2 co-stimulation; induction, % at 25 µM; 260,000 compounds, 0.83% hits; AID 940;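 active = compounds whose cAMP rise, as percent of the full-agonist control response, exceeds 60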;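 note: rat C6 glioma line stably carrying human EP2 under a CMV promoter; the protocol text gives 20 µM as final concentration; 100% = response of wells given 1 µM PGE2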
* hit, by the source's call; · = not tested or not shown. Shown are actives, neighbours in structure and some others; about 2.4% of the full set was active somewhere.

SMILES	TbHK1 inh	MT stabilize HCS	Efa HMGR inh	b-catenin transl	PGE2 EP2 inh	EP2 modulator
Cc1ccc(C2CC(C(F)F)n3ncc(C(=O)Nc4cnn(Cc5ccccc5C)c4)c3N2)cc1 (stereo not given)	-11.4	27.6*	-2.9	5.1	13.4	22.2
COc1ccc2oc(=Nc3ccc(C(=O)O)cc3)c(C(=O)NCc3ccco3)cc2c1	-9.8	2.5	15.4*	-1.5	12.1	-36.2
O=C(Cc1ccc2c(c1)OCO2)N1CCCC(c2ncncc2-c2ccncc2)C1 (stereo not given)	·	·	·	·	·	-66.3
Cc1ccc(NC(=O)CSc2nc3ccccc3c3nc4ccccc4n23)cc1	3.2	32.5*	-3.0	148.2*	2.2	9.1
C=C1C(C(=O)Nc2ccc3c(c2)OCCO3)C1C(=O)Nc1ccc2c(c1)OCCO2 (stereo not given)	·	·	·	·	13.8	-33.2
CCOc1cccc(-c2nnc3n2N=C(c2cc(OC)ccc2OC)CS3)c1	-7.3	29.0*	-5.8	1.5	7.1	51.1
O=C(NC(=S)NCc1ccco1)c1ccco1	·	·	·	·	15.2	-32.5
CCOC(=O)C1=C(C)N=C2SCC(=O)N2C1c1ccc(O)c(OCC)c1 (stereo not given)	·	·	·	·	5.7	-18.0
O=C(NCc1ccco1)C1CCCN(S(=O)(=O)c2ccc(Br)cc2)C1 (stereo not given)	2.2	2.3	10.6*	0.2	6.9	5.4
CCCC(C)NC(=O)C1CCN(S(=O)(=O)c2ccc(F)cc2)CC1 (stereo not given)	·	·	·	·	7.0	-12.7
CC(=O)O[C@@H]1CC[C@]2(C)C(=C[C@H]([C@@H]3C=C4C[C@@H](OC(C)=O)CC[C@]4(C)C4=C3[C@@H]3C[C@@H]5O[C@@]6(CC[C@H](C)CO6)[C@@H](C)[C@@H]5[C@@]3(C)CC4)C3=C2CC[C@@]2(C)[C@@H]4[C@@H](C)[C@]5(CC[C@H](C)CO5)O[C@@H]4C[C@H]32)C1	·	·	·	·	40.4*	20.1
CC(C)(C)c1ccc(S(=O)(=O)/C=C/C#N)cc1	·	·	·	·	96.6*	-19.6
CC[n+]1c(/C=C/c2ccc(N(C)C)cc2)ccc2ccccc21	-11.1	20.9	3.1	-0.5	66.1*	-49.4
Fc1ccccc1Nc1nc(Cl)nc(Cl)n1	-2.5	2.7	10.6*	0.2	6.3	29.9
CSc1nccc(-c2nn(-c3ccc(C)cc3)ccc2=O)n1	-25.1	57.2*	-6.2	·	10.0	-10.7
COc1ccc(N(CC(=O)Nc2ccc(OC)cc2OC)S(=O)(=O)c2ccccc2)cc1	-0.6	8.3*	-1.1	-0.2	11.6	-9.4
NC(=O)c1cc[n+](CCC[n+]2ccc(C(N)=O)cc2)cc1	·	·	·	·	9.5	8.0
COCC(=O)Nc1nnc(SCC(=O)Nc2ccc(C)c(Cl)c2)s1	·	·	·	·	13.1	-16.8
CNc1cc(CS(=O)c2ccccc2)nc(-c2ccccc2)n1 (stereo not given)	3.6	1.8	-5.5	-1.1	14.6	-8.0
Cc1ccc2cc(CN(Cc3cccs3)C(=O)c3ccccc3C)c(=O)[nH]c2c1	·	·	·	·	-0.3	31.9
O=C(NC1CCCCC1)C(c1ccccc1F)N(Cc1ccco1)C(=O)Cc1cccs1 (stereo not given)	·	·	·	·	11.9	63.5*
CCOC(=O)c1ccc(NC(=O)N2CCC(NC(=O)C34CC5CC(CC(C5)C3)C4)CC2)cc1	·	·	·	·	16.8	-33.4
CC1CCCCN1c1nc(-c2ccncc2)nc2ccccc12 (stereo not given)	-13.5	2.5	-2.5	1.0	21.7	64.6*
Cc1ccc([N+](=O)[O-])cc1Nc1nc(N2CCOCC2)nc(N2CCOCC2)n1	-5.4	1.3	10.3*	-0.5	2.7	7.1
CCc1cc2cc3c(cc2nc1SCC(=O)Nc1cccc(C)c1C)OCO3	·	·	·	·	16.9	42.1
SMILES	TbHK1 inh	MT stabilize HCS	Efa HMGR inh	b-catenin transl	PGE2 EP2 inh	EP2 modulator
Cc1nc2ccccc2nc1N1CCCCC1	-12.7	5.5	-6.1	2.4	15.8	4.7
CCn1c(SCC(=O)Nc2cc(C)ccc2C)nnc1-c1ccco1	·	·	·	·	4.0	-20.6
Cc1ncc(-c2ccncc2)c(C2CCN(C(=O)c3cccc4nccnc34)CC2)n1	·	·	·	·	·	-13.7
CC(O)CN(Cc1ccc(-c2ccccc2)cc1)Cc1ccc2c(c1)OCO2 (stereo not given)	·	·	·	·	12.3	-36.5
CCOCCn1c(SCc2ccccc2)nc2c1c(=O)[nH]c(=O)n2C	-9.9	·	·	-1.9	13.7	11.9
CCNC(=S)NNC(=O)c1cc(-c2cccnc2)nc2ccccc12	-11.6	1.4	2.4	-0.7	43.5*	22.1
COc1ccc2c(c1)c1ncnc(N3CCN(Cc4ccc5c(c4)OCO5)CC3)c1n2C	-17.5	4.0	-0.1	-4.3	9.8	-8.7
c1cc(-c2n[nH]c(C3CCNCC3)n2)ccn1	·	·	·	·	4.6	-4.7
O=C(CNC(=S)N(Cc1ccccc1)Cc1cccnc1)NCc1ccccc1	2.0	1.9	-2.0	-2.0	5.6	-17.5
CCCOC(=O)Cn1c(=O)c2cc3c(=O)n(CC(=O)OCCC)c(=O)c3cc2c1=O	-3.0	4.1	-5.4	-4.8	0.0	25.2
CCc1ccc(NC(=O)Cn2nnc(C(=O)NCc3cccs3)c2N)cc1	5.0	3.3	-1.0	-0.7	3.9	-6.7
Nc1nc2c(c(=O)[nH]1)N[C@H](CCNc1ccc(C(=O)O)cc1)CN2	·	·	·	·	48.6*	29.2
COc1ccc(C2(C(=O)NCc3nc(-c4ccccc4F)no3)CC2)cc1	·	·	·	·	8.8	-122.4
COc1ccc(-c2c(C)nn3c(NCCO)c(C)c(C)nc23)cc1	·	·	·	·	·	-34.6
Cc1nc2c(-c3ccccc3)c(C)nn2c(NCCO)c1C	·	·	·	·	·	-60.2
COc1ccc(N2CCN(C(=O)CN3CCCC3)CC2)cc1	·	·	·	·	8.7	0.6
CCN(CC)CCN(Cc1cc2c(C)cc(C)cc2[nH]c1=O)C(=S)NCC1CCCO1 (stereo not given)	·	·	·	·	13.3	-18.9
S=c1[nH]c(-c2ccccc2)cn1/N=C/c1cccc2ccccc12	-3.9	17.9*	-7.7	3.6	10.1	-64.4
Cc1ccc(-n2c(SCC(=O)N3CCCC(C)C3)nnc2-c2ccco2)cc1 (stereo not given)	·	·	·	·	93.2*	16.4
Nc1nc(SCc2ccccc2Cl)ns1	5.7	3.1	12.8*	2.9	11.2	6.5
COc1ccc2cc(C(=O)NCc3ccco3)c(=Nc3ccc(C(=O)O)cc3)oc2c1	-7.5	2.4	0.1	-4.8	3.2	-3.9
CCc1cc2cc(C)c(C)cc2nc1SCC(=O)Nc1c[nH]c(=O)[nH]c1=O	·	·	·	·	5.9	19.2
CCC(=O)OCCn1c(=O)c2cc3c(=O)n(CCOC(=O)CC)c(=O)c3cc2c1=O	1.1	3.3	-2.3	-0.3	95.3*	-9.9
